# The sample as a whole holds a higher share of hits than the screen did.
# T cruzi HTS – blocks T. cruzi growth inside host cells. intracellular Trypanosoma cruzi in host cells, plate reader. activity score (inhibition), % at 5.01 µM. 22,000 tested, 4.9% active; in the data active means activity score above about 55%; inconclusive means no clear call, values can overlap the other calls;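 further: parasites and compound incubated about four days before reading; 0% = median of neutral control wells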
# YB-1 expression – YB-1 expression inhibition; U2OS, qRT-PCR YB-1 vs CDIP delta delta Cp, 16 h; active compounds read high; zero = DMSO, each unit about twofold; delta delta Cp (YB-1 minus CDIP) (concentration not given with the values); 30,000 tested, 0.37% active; AID 434959;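 active means delta delta Cp rounded down to an integer at or above 3, about 3 SD of DMSO wells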;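 further: higher means less YB-1 transcript or more CDIP transcript relative to DMSO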
# INS-1E ATP HTS – INS-1E beta cell protection from cytokine death. 20,000 tested, 0.1% active. INS-1E cytokine-induced death, ATP luminescence, 48 h; normalised: neutral wells 0, positive control 100. protection from cytokine-induced ATP loss, % at 10 µM. AID 488910;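 active means mean replicate protection from cytokine-induced ATP loss at least 50% and at least 75% of replicates each reaching 50%; inconclusive means meets only one of the two criteria, mean or replicate share; inactive means fails both the mean and replicate share criteria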
#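 Material: INS-1E rat cells; Quantity: 8000 cells/well; Buffer or medium: phenol-red-free RPMI with 5% fetal bovine serum; Probe or stimulus: cytokine cocktail of IFN-γ, TNF-α and IL-1β; Compound dosing: single test concentration per compound, delivered by pin transfer; Incubation: 48 h co-treatment, 10 min post-lysis read; Signal: CellTiter-Glo luminescence.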
# * = called active by the depositor; ? = inconclusive; . = no result shown.
SMILES,T cruzi HTS,YB-1 expression,INS-1E ATP HTS
C[C@@H]1CN([C@H](C)CO)C(=O)Cc2cc(NC(=O)Nc3cccc4ccccc34)ccc2O[C@H]1CN(C)Cc1ccccc1,79*,0.17,-7
C[C@H](CO)N1C[C@H](C)[C@H](CN(C)C(=O)Nc2ccc(C(F)(F)F)cc2)Oc2c(NC(=O)Nc3ccc(C(F)(F)F)cc3)cccc2C1=O,78*,-0.17,-106
C[C@@H]1CN([C@@H](C)CO)C(=O)c2cc(NC(=O)Nc3ccc4c(c3)OCO4)ccc2O[C@H]1CN(C)Cc1ccc(C(=O)Nc2ccccc2N)cc1,55,-0.17,-19
Cc1noc(C)c1S(=O)(=O)Nc1ccc2c(c1)C(=O)N([C@@H](C)CO)C[C@@H](C)[C@@H](CN(C)Cc1ccc(C(=O)Nc3ccccc3N)cc1)O2,54,-0.31,-3
COc1ccc(CN(C)C[C@@H]2Oc3ccc(NS(=O)(=O)c4ccc(Cl)cc4)cc3CC(=O)N([C@H](C)CO)C[C@H]2C)cc1,68*,0.05,0
O=C1N(C2CCCCC2)C(=NC2CCCCC2)SC12CC2,.,0.45,.
C[C@@H]1CN([C@H](C)CO)C(=O)Cc2cc(NC(=O)Nc3ccccc3)ccc2O[C@H]1CN(C)Cc1ccncc1,-29,-0.051,5
C[C@H]1CN([C@@H](C)CO)C(=O)Cc2cc(N(C)C)ccc2O[C@@H]1CN(C)Cc1ccc(Oc2ccccc2)cc1,67*,-0.47,-1
C[C@@H]1CCCCO[C@@H](CN(C)C(=O)Nc2ccc(C(F)(F)F)cc2)[C@@H](C)CN([C@H](C)CO)C(=O)c2cc(NC(=O)NC3CCCCC3)ccc2O1,76*,-0.066,-16
COc1ccc(CN(C)C[C@@H]2Oc3ccc(NS(=O)(=O)c4ccc(Cl)cc4)cc3CC(=O)N([C@H](C)CO)C[C@@H]2C)cc1,27,0.046,-1
C[C@H](CO)N1C[C@H](C)[C@@H](CN(C)C(=O)Nc2ccc(C(F)(F)F)cc2)Oc2c(NC(=O)Nc3ccc(C(F)(F)F)cc3)cccc2C1=O,78*,0.091,-73
C[C@H](CO)N1C[C@H](C)[C@@H](CN(C)Cc2ccc(Oc3ccccc3)cc2)Oc2c(NC(=O)Nc3ccc(F)cc3)cccc2C1=O,59*,0.38,-36
C[C@@H]1CN([C@@H](C)CO)C(=O)Cc2cc(NC(=O)Nc3cccc4ccccc34)ccc2O[C@@H]1CN(C)Cc1ccc(Oc2ccccc2)cc1,68*,0.23,-1
C[C@@H]1CN([C@H](C)CO)C(=O)Cc2cc(NC(=O)Nc3ccc(C(F)(F)F)cc3)ccc2O[C@H]1CN(C)Cc1ccccc1,73*,0.03,-8
CCCC1CCC(c2ccc(OC(=O)c3cccnc3)cc2)CC1 (centres undefined),.,-0.5,.
C[C@H]1CN([C@@H](C)CO)C(=O)Cc2cc(NS(=O)(=O)c3ccccc3)ccc2O[C@@H]1CN(C)S(=O)(=O)c1ccc(Cl)cc1,5,-0.26,6
C[C@H]1CN([C@@H](C)CO)C(=O)Cc2cc(NS(=O)(=O)c3ccc(F)cc3)ccc2O[C@H]1CN(C)Cc1ccc(Oc2ccccc2)cc1,33,0.43,-29
C=CCn1c(C)c2cc(Cl)c(Cl)cc2[n+]1C,.,-0.27,.
C[C@@H]1CN([C@@H](C)CO)C(=O)Cc2cc(N(C)C)ccc2O[C@@H]1CN(C)Cc1ccc(C(=O)Nc2ccccc2N)cc1,50,-0.31,-17
C1=Cc2nonc2C2C=C(c3ccccc3)N=C12 (centres undefined),.,0.54,.
C[C@H]1CN([C@@H](C)CO)C(=O)c2cccc(NC(=O)Nc3ccc(C(F)(F)F)cc3)c2O[C@H]1CN(C)Cc1ccc2c(c1)OCO2,85*,0.039,-34
CNC(=O)N(Cc1cccnc1)Cc1ccccc1Cl,.,0.61,.
COc1ccc(NC(=O)Nc2ccc3c(c2)C(=O)N([C@H](C)CO)C[C@H](C)[C@H](CN(C)Cc2ccc4c(c2)OCO4)OCCCC[C@@H](C)O3)cc1,26,0.32,-22
C[C@H](CO)N1C[C@H](C)[C@H](CN(C)Cc2ccc(Cl)c(Cl)c2)Oc2ccc(NS(=O)(=O)c3ccccc3)cc2CC1=O,38,0.04,-5
O=C(Nc1nc(-c2ccccc2)cs1)C12CC3CC(CC(C3)C1)C2,.,0.23,.
C=C1C(=O)O[C@@H]2/C=C(\C)[C@H](OC(C)=O)C/C=C(/C)C[C@@H](OC(=O)/C(=C/CO)CO)C12 (some centres undefined),.,0.95,.
C[C@@H]1CCCCO[C@H](CN(C)C(=O)Nc2ccc3c(c2)OCO3)[C@@H](C)CN([C@H](C)CO)C(=O)c2cc(NC(=O)Nc3ccc4c(c3)OCO4)ccc2O1,-1,-0.049,3
C[C@H]1CN([C@@H](C)CO)C(=O)c2cccc(NC(=O)Nc3cccc4ccccc34)c2O[C@@H]1CN(C)C(=O)Nc1ccc(F)cc1,22,-0.045,-5

# Source: PubChem
